Data from ChEMBL document CHEMBL5380783, “N-Substituted l-Iminosugars for the Treatment of Sanfilippo Type B Syndrome” (J Med Chem, 2023).
Active and inactive are the calls of the source. The rule behind the calls is not given here.

What was measured:
[1] = tested on: IB3-1; experiment: Antiproliferative activity against human IB3-1 cells upto 100 uM; assay type: toxicity, cell-based; conditions: ib3-1, 100 µM
[2] = Cytotoxicity against human CuFi cells assessed as induction of apoptosis upto 100 uM; assay type: toxicity, cell-based
[3] = tested on: SK-N-BE(2); experiment: Effect on heparan sulfate changes in human SK-NBE cell membrane at 20 uM incubated for 48 hrs by indirect immunofluorescence staining analysis; assay type: functional, cell-based
In short: (§1)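 Control and NAGLU-silenced SK-NBE clones grown on coverslips with 20 μM compound for 48 h. Fixed in 3.7% formaldehyde, permeabilized with saponin/BSA buffer, stained with anti-Lamp1 or anti-HS 10E4 for 1 h, then Alexa secondaries. Confocal imaging with 63× objective. Scored as percent cells with enlarged Lamp1 structures or membrane HS, plus mean fluorescence intensity, over 50 random cells from three experiments.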

[4] = tested on: HaCaT; experiment: Cytotoxicity against human HaCaT cells assessed as induction of apoptosis upto 100 uM; assay type: toxicity, cell-based
[5] = tested on: HeLa; experiment: Cytotoxicity against human HeLa cells assessed as reduction in cell viability at 20 uM incubated for 48 hrs by trypan blue exclusion method; assay type: functional, cell-based
In short: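 HeLa cells seeded at 100,000 per well and grown overnight in complete RPMI. Exposed to 20 μM compound in the same medium for 48 h at 37 °C; untreated mock as control. Cells trypsinized, live cells counted by trypan blue exclusion on an automated counter. Means of three independent experiments, each in triplicate, with s.e.m.; Student's t-test, p < 0.05.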

[6] = tested on: Fibroblast; experiment: Inhibition of lysosomal defects in Sanfilippo-B patient derived human fibroblast cells assessed as dispersion of lysosomes all over the cytoplasm at 20 uM incubated for 48 hrs by LAMP1 staining based indirect immunofluorescence assay; assay type: functional, cell-based
In short: (§2)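 HDFa, MPS IIIA, MPS IIIB and MPS I patient fibroblasts in DMEM, 10% FBS, grown 48 h on coverslips with 20 μM compound. Double immunostained for HS (10E4) and Lamp1 with DAPI, confocal imaging. Mean fluorescence intensity expressed relative to untreated cells (d-enantiomers: percent positive cells), 50 random cells from three experiments.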

[7] = tested on: HeLa; experiment: Inhibition of heparan sulfate accumulation on cell membrane in human HeLa cells at 20 uM incubated for 48 hrs by indirect immunofluorescence staining analysis; assay type: functional, cell-based
In short: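 HeLa cells grown 48 h with compound, then immunostained with anti-HS antibody 10E4 to gauge membrane HS.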

[8] = tested on: SK-N-BE(2); experiment: Inhibition of lysosomal defects in NAGLU-silenced human SK-NBE cell clones assessed as reduction in accumulation of enlarged LAMP1-positive lysosomal structures within the cytoplasm at 20 uM incubated for 48 hrs by LAMP1 staining based indirect immunofluorescence assay; assay type: functional; in short: as §1
[9] = tested on: SK-N-BE(2); experiment: Inhibition of heparan sulfate accumulation on cell membrane in NAGLU-silenced human SK-NBE cells clone at 20 uM incubated for 48 hrs by indirect immunofluorescence staining analysis; assay type: functional, cell-based; in short: as §1
[10] = tested on: SK-N-BE(2); experiment: Effect on lysosome size and distribution in human SK-NBE cell clone assessed as at 20 uM incubated for 48 hrs by LAMP1 staining based indirect immunofluorescence assay; assay type: functional; in short: as §1
[11] = tested on: Fibroblast; experiment: Effect on heparan sulfate changes in human fibroblast cells at 20 uM incubated for 48 hrs by indirect immunofluorescence staining analysis; assay type: functional, cell-based; in short: as §2
[12] = tested on: Fibroblast; experiment: Inhibition of lysosomal defects in Sanfilippo-B patient derived human fibroblast cells assessed as reduction in accumulation of enlarged LAMP1-positive lysosomal structures within the cytoplasm at 20 uM incubated for 48 hrs by LAMP1 staining based indirect immunofluorescence assay; assay type: functional, cell-based; in short: as §2
[13] = tested on: IB3-1; experiment: Cytotoxicity against human IB3-1 cells assessed as induction of apoptosis upto 100 uM; assay type: toxicity, cell-based; conditions: ib3-1, 100 µM
[14] = tested on: Fibroblast; experiment: Inhibition of lysosomal defects in Sanfilippo-B patient derived human fibroblast cells assessed as reduction in more concentrated lysosomal distribution in the perinuclear region of the cytoplasm at 20 uM incubated for 48 hrs by LAMP1 staining based indirect immunofluorescence assay; assay type: functional, cell-based; in short: as §2
[15] = tested on: HaCaT; experiment: Antiproliferative activity against human HaCaT cells upto 100 uM; assay type: toxicity, cell-based
[16] = Antiproliferative activity against human CuFi cells upto 100 uM; assay type: toxicity, cell-based
[17] = tested on: Fibroblast; experiment: Inhibition of lysosomal defects in Sanfilippo-A patient derived human fibroblast cells assessed as reduction in accumulation of enlarged LAMP1-positive lysosomal structures within the cytoplasm at 20 uM incubated for 48 hrs by LAMP1 staining based indirect immunofluorescence assay; assay type: functional, cell-based; in short: as §2
[18] = tested on: Fibroblast; experiment: Inhibition of lysosomal defects in MPS-1 patient derived human fibroblast cells assessed as reduction in accumulation of enlarged LAMP1-positive lysosomal structures within the cytoplasm at 20 uM incubated for 48 hrs by LAMP1 staining based indirect immunofluorescence assay; assay type: functional, cell-based; in short: as §2
[19] = tested on: Fibroblast; experiment: Inhibition of heparan sulfate accumulation on cell membrane in Sanfilippo-A patient derived human fibroblast cells at 20 uM incubated for 48 hrs by indirect immunofluorescence staining analysis; assay type: functional, cell-based; in short: as §2
[20] = tested on: SK-N-BE(2); experiment: Inhibition of lysosomal defects in NAGLU-silenced human SK-NBE cell clones assessed as dispersion of lysosomes all over the cytoplasm at 20 uM incubated for 48 hrs by LAMP1 staining based indirect immunofluorescence assay; assay type: functional; in short: as §1
[21] = tested on: Fibroblast; experiment: Inhibition of heparan sulfate accumulation on cell membrane in MPS-1 patient derived human fibroblast cells at 20 uM incubated for 48 hrs by indirect immunofluorescence staining analysis; assay type: functional, cell-based; in short: as §2
[22] = tested on: SK-N-BE(2); experiment: Inhibition of lysosomal defects in NAGLU-silenced human SK-NBE cell clones assessed as reduction in more concentrated lysosomal distribution in the perinuclear region of the cytoplasm at 20 uM incubated for 48 hrs by LAMP1 staining based indirect immunofluorescence assay; assay type: functional; in short: as §1
[23] = tested on: Fibroblast; experiment: Inhibition of heparan sulfate accumulation on cell membrane in Sanfilippo-B patient derived human fibroblast cells at 20 uM incubated for 48 hrs by indirect immunofluorescence staining analysis; assay type: functional, cell-based; in short: as §2

Row | Compound | Activity [1] | Activity [2] | Activity [3] | Activity [4] | Activity [5] | inhibition [6] | inhibition [7] | inhibition [8] | inhibition [9] | Activity [10] | Activity [11] | inhibition [12] | Activity [13] | inhibition [14] | Activity [15] | Activity [16] | inhibition [17] | inhibition [18] | inhibition [19] | inhibition [20] | also measured
1 | CCCCCCOCCCCCN1C[C@@H](O)[C@H](O)[C@@H](O)[C@@H]1CO.Cl | Non-Toxic | Non-Toxic | inactive | Non-Toxic | inactive | inactive | inactive | inactive | inactive | inactive | inactive | inactive | Non-Toxic | inactive | Non-Toxic | Non-Toxic | – | – | – | – | –
2 | CCCCN1C[C@H](O)[C@@H](O)[C@H](O)[C@H]1CO | – | – | – | – | inactive | inactive | – | inactive | – | inactive | inactive | inactive | – | inactive | – | – | inactive | inactive | inactive | inactive | inhibition [21]: inactive; inhibition [22]: inactive; inhibition [23]: inactive
3 | CCCCCCCCCN1C[C@@H](O)[C@H](O)[C@@H](O)[C@@H]1CO.Cl | Non-Toxic | Non-Toxic | inactive | Non-Toxic | inactive | inactive | inactive | inactive | inactive | inactive | inactive | inactive | Non-Toxic | inactive | Non-Toxic | Non-Toxic | – | – | – | – | –
4 | CCCCCCCCCOCCCCCN1C[C@@H](O)[C@H](O)[C@@H](O)[C@@H]1CO.Cl | Non-Toxic | Non-Toxic | inactive | Non-Toxic | inactive | inactive | inactive | inactive | inactive | inactive | inactive | inactive | Non-Toxic | inactive | Non-Toxic | Non-Toxic | – | – | – | – | –
5 | OC[C@H]1NC[C@H](O)[C@@H](O)[C@@H]1O | – | – | – | – | inactive | inactive | – | inactive | – | inactive | inactive | inactive | – | inactive | – | – | inactive | inactive | inactive | inactive | inhibition [21]: inactive; inhibition [22]: inactive; inhibition [23]: inactive
